APOBEC3G inh = APOBEC3G (human) deaminase inhibition. AID 493012. inhibition, % at 20 µM. actives 0.28% (n = 330,000). Q9HC16. recombinant A3G, ssDNA deamination FAM/TAMRA fluorescence;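 active means inhibition of at least 40% at 20 µM, with no more than 30% in the related APOBEC3A deaminase screen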;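 further: plate controls were DMSO wells with A3G for no effect and wells lacking A3G enzyme for full effect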
C-LANA FP = blocks KSHV LANA C-terminal domain binding to DNA; MBP-C-LANA/FAM-LBS DNA binding, fluorescence polarization; inhibition, % at 9 µM; actives 0.078% (n = 340,000); AID 504423;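 active means highest replicate inhibition at or above 60% at 9 µM, even if other replicates fall short; inactive means all replicates below 60% inhibition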;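 further: 0% = neutral control wells and 100% = 4 µM acridine orange control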
CAL PDZ FP-1 = blocks peptide binding to human CAL PDZ domain; Q9HD26; purified CAL PDZ, TMR-peptide fluorescence polarization, 1 h; inhibition, % at 20 µM; actives 0.02% (n = 330,000); AID 504414;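 active means highest replicate inhibition of at least 40%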;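 further: plate controls were DMSO neutral control wells for no effect and unlabeled competitor peptide control wells for full effect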
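System: purified tagged CAL PDZ domain construct (CerCALP). Schedule: 1 h incubation at room temperature before polarization reading. Medium: 25 mM sodium phosphate pH 7.4, 150 mM NaCl, TCEP, IgG, Thesit. Read-out: percent inhibition from loss of millipolarization. Measured by: FP readout, S and P plane fluorescence. Probe or stimulus: fluorescent TMR peptide probe.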
A3A deaminase = human APOBEC3A DNA deaminase inhibition | P31941 | recombinant A3A, FAM/TAMRA ssDNA deamination fluorescence | inhibition, % at 20 µM | actives 0.41% (n = 330,000) | AID 493011;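 active means at least 40% inhibition at 20 µM here, with at most 30% in a related deaminase screen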;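 further: plate controls were A3A with DMSO for no effect and wells lacking A3A enzyme for full effect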
Target sequence (P31941 whole entry, looked up): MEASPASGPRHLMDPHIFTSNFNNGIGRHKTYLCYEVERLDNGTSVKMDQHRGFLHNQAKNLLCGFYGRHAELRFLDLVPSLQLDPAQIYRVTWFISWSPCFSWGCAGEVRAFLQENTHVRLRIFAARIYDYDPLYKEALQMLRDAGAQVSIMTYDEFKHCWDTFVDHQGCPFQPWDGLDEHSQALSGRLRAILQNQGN
CAL PDZ FP-2 = blocks peptide binding to the human CAL PDZ domain. Q9HD26. purified CAL PDZ, TMR-peptide fluorescence polarization, 1 h. inhibition, % at 24.9 µM. actives 0.92% (n = 300,000);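 active means mean inhibition of at least 30% with at least half of replicates also reaching 30%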;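 further: 0% = DMSO neutral control and 100% = excess unlabeled competitor peptide PRC23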
Keap1 Nrf2 FP = Keap1-Nrf2 (human) interaction inhibition; Q14145; Keap1 Kelch-Nrf2 peptide fluorescence polarization, 1536-well; inhibition, % at 9.4 µM; actives 0.15% (n = 340,000); AID 504523; in the data active means inhibition above about 12%;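 further: human Keap1 Kelch domain with fluorescein labeled Nrf2 9mer peptide probe; 0% = neutral control wells and 100% = peptide positive control; higher means more block of Keap1 binding to Nrf2 peptide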
Starred values were filed as active, the others as inactive; · = not tested or not shown. Compounds with a hit are over-represented: about 1.7% of the library has one in this group of screens.

SMILES | APOBEC3G inh | C-LANA FP | CAL PDZ FP-1 | A3A deaminase | CAL PDZ FP-2 | Keap1 Nrf2 FP
Cc1nc(C)c(CC(=O)N/N=C/c2ccc(O)cc2)c(=O)[nH]1 | -6 | -1 | 0 | 0 | 56* | 1
O=C1CN(C(=S)NC(=O)c2ccc(-c3ccccc3)cc2)CCN1 | -6 | 0 | -1 | -8 | 43* | -1
CCNC(=O)C12CCC(C)(c3nc4cc(C)c(C)cc4nc31)C2(C)C (centres undefined) | -8 | 0 | -4 | 2 | -1 | -1
CCc1ccc(OCC(=O)N2CCc3ccccc32)cc1 | -2 | -2 | -1 | 0 | 38* | 4
Cc1[nH]c2ccccc2c1C(=O)C(=O)NCCOc1ccccc1 | 3 | 0 | -1 | 4 | 46* | 3
Cc1c(CCC(=O)O)c(=O)oc2c(C)c(OCc3cc4c(cc3Cl)OCO4)ccc12 | -5 | 0 | -4 | -7 | 95* | -1
Cc1cccc(C)c1NC(=O)NCCCN1CCN(c2ccccc2)CC1 | 17 | 0 | -1 | 3 | 51* | -4
O=C(NC(=S)N1CCOCC1)c1ccc([N+](=O)[O-])cc1 | -8 | 4 | 0 | -5 | -1 | -5
O=C(NC1CCN(Cc2ccccc2)C1)c1cc(S(=O)(=O)N2CCOCC2)ccc1Cl (centres undefined) | -4 | 1 | 0 | -2 | 59* | -1
C/C(=N/NC(=O)c1cnccn1)c1cccs1 | 0 | 0 | 1 | 4 | 0 | 7
CCOc1ccc2[nH]c3c(NCC(C)C)ncnc3c2c1 | -5 | 1 | -1 | 4 | 81* | -1
O=[N+]([O-])c1cccc(CSC2=NCCN2S(=O)(=O)c2ccccc2)c1 | -1 | -1 | 0 | -2 | · | 1
O=C(O)c1ccccc1Nc1cc(Cl)c2nonc2c1[N+](=O)[O-] | -4 | 1 | 0 | -1 | 4 | -1
O=C1/C(=C\c2ccco2)CCC/C1=C\c1ccco1 | -4 | 3 | 1 | 87* | -3 | -7
C/C(=C\c1ccc2c(c1)OCO2)C1Nc2cccc3cccc(c23)N1 | -11 | 62* | 0 | -3 | -2 | 7
O=C1NC2(CCCCC2)NN1c1ccccc1 | -3 | -1 | -1 | 2 | 0 | 1
COc1ccc(NC(=O)CNC(=O)Cc2cccc3ccccc23)c(OC)c1 | -7 | -1 | 0 | -1 | 3 | -3
COc1cc(-c2cc(C(=O)Nc3nc4ccccc4s3)c3ccccc3n2)cc(OC)c1OC | -3 | -1 | -2 | -2 | 87* | -2
CCc1ccc(C(=O)NNC(=O)c2c(CC)noc2C)cc1 | -10 | 1 | 0 | -2 | 60* | -1
CCOC(=O)C1=C(C)NC(C)=C(C(=O)OC)C1c1ccco1 (centres undefined) | -9 | -1 | -1 | -4 | 36* | -9
Cc1ccc(S(=O)(=O)N2CCOCC2)cc1NC(=O)CSc1ccc(Cl)cc1 | -8 | 0 | 0 | -2 | -5 | -2
COc1cc(OC)cc(C(=O)NCC2CCCN(C(=O)c3oc(C)cc3C)C2)c1 (centres undefined) | -7 | -1 | -1 | -4 | 46* | -2
CC1=CS(=O)(=O)CC1SC(=S)N(C)C1CCS(=O)(=O)C1 (centres undefined) | -9 | 2 | -1 | -1 | -3 | -6
CC(=O)c1cc(C(=O)N2CCc3c([nH]c4ccccc34)C2CC(C)C)[nH]n1 (centres undefined) | -7 | 2 | -1 | -3 | 77* | 5
O=C(COC(=O)c1cc(=O)[nH]c2ccccc12)Nc1cccc(S(=O)(=O)N2CCOCC2)c1 | -3 | 0 | -6 | 8 | 76* | -2
CCn1c(=S)sc2c(=O)n(CC(=O)NCCCc3ccccc3)c(C)nc21 | -3 | -1 | 0 | 0 | 6 | -1
Cc1ccc(NC(=O)c2ccc(S(=O)(=O)N3CCC(C)CC3)cc2)nc1 | 3 | -9 | 0 | -2 | 48* | 2
O=C(NC1CCCCC1)c1ccc([N+](=O)[O-])cc1 | · | -1 | 0 | · | 92* | -4
CCOC(=O)C1=C(C)Nc2ccccc2N=C1NC(=O)c1ccc(Cl)c(S(=O)(=O)N2CCCC2)c1 | -2 | 7 | 0 | 4 | · | -1
COc1ccc(C(=O)N2CCN(c3ccc(N4CCOCC4)nn3)CC2)cc1OC | -6 | 4 | -1 | -4 | 1 | -1
